# Bcl-W Bim block: inhibitors of Bim binding to Bcl-W, primary screen, biochemical, multiplexed, bead-based flow cytometry. Bcl-2-like protein 2 (Homo sapiens), Q92843. Bim peptide-Bcl-W binding. inhibition, % at 10 µM. 0.02% of 190,000 active;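 further: higher means less fluorescent Bim peptide bound to Bcl-W beads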
# Bcl-XL Bim block: inhibitors of Bim-Bcl-XL binding, primary screen, biochemical, multiplexed, bead flow cytometry, human Bcl-XL. Bcl-2-like protein 1 (Homo sapiens), Q07817. Bim peptide-Bcl-XL binding, fluorescence. inhibition, % at 10 µM. 0.04% of 190,000 active. AID 1007, 2008
# Target sequence (Q07817 whole entry, looked up): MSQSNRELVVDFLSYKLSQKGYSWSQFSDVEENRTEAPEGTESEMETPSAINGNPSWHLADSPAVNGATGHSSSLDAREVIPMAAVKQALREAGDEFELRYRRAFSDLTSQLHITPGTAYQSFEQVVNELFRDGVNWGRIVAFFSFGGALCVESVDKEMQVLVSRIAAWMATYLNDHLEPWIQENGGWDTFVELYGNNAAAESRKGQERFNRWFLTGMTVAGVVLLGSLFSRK
# Calb biofilm kill: clotrimazole potentiators killing C. albicans biofilm, primary screen, 4-compound mixtures | inhibition, % at 7.6 µM | 0.02% of 120,000 active | C. albicans biofilm persisters + clotrimazole, fluorescence viability; primary screen in compound mixtures of four per well;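 further: compounds exposed to preformed 24 h biofilms for 48 h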
#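 Test system: C. albicans CAF4-2 wild-type biofilms; buffer or medium: RPMI/MOPS medium, pH 7.0; schedule: 24 h biofilm formation, then 48 h compound exposure, 37 °C; detection: Alamar Blue fluorescence; measure: percent inhibition of biofilm viability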
# Bim-Bcl-2: inhibitors of Bim-Bcl-2 binding, primary screen, biochemical, multiplexed, human Bcl-2 family; Apoptosis regulator Bcl-2 (Homo sapiens), P10415; Bead-based flow cytometry, Bim peptide-Bcl-2 binding; inhibition, % at 10 µM; 0.06% of 190,000 active; AID 950, 2007; in the data active means inhibition above about 40%
# Bim-Bcl-B: inhibitors of Bim-Bcl-B binding, primary screen, biochemical, multiplexed, human Bcl-2 family | bead-based flow cytometry, Bim peptide-Bcl-B binding | inhibition, % at 10 µM | 0.073% of 190,000 active | AID 951, 2007
# Bim-Bfl-1: inhibitors of Bim binding to Bfl-1, primary screen, biochemical, multiplexed, bead-based flow cytometry. Bcl-2-related protein A1 (Homo sapiens), Q16548. Bim-Bfl-1 binding inhibition. inhibition, % at 10 µM. 0.12% of 190,000 active. AID 1008, 2008
# Target sequence (Q16548 whole entry, looked up): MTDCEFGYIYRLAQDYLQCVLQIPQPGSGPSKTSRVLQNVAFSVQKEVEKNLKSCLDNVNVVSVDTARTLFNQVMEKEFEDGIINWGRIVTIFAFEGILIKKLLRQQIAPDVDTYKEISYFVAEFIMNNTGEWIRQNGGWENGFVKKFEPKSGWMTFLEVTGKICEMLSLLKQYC
# A number is an active result; . = inactive; / = no result shown. A selection: hits, their analogues and other compounds. The true share with any hit is near 0.17%. Unless noted, no stated cut-off is given here; in the data, active means inhibition above about 40%.
SMILES,Bcl-W Bim block,Bcl-XL Bim block,Calb biofilm kill,Bim-Bcl-2,Bim-Bcl-B,Bim-Bfl-1
COC(=O)NC1CCC(NC(=O)OC)CC1 (stereo unspecified),.,.,.,.,.,.
COc1ccc(C(=S)N2CCCCCC2)cc1,46.0,53.0,.,.,.,52.0
O=C(Nc1ccccc1)c1ccc2nc(-c3ccco3)c(-c3ccco3)nc2c1,.,.,/,.,.,45.0
COc1cc(CNc2ccc(N3CCCC3)cc2)ccc1OCc1ccccc1F,.,.,.,.,.,.
Cc1ccc(NC(=O)Nc2sc(=S)n(C)c2C)cc1,.,.,/,.,.,.
O=C1NC(=S)S/C1=C/c1ccc(N2CCOCC2)o1,.,.,.,.,.,53.0
O=C(COC(=O)CNC(=O)c1ccc(Cl)cc1Cl)Nc1ccc(N2CCOCC2)cc1,.,.,.,.,.,.
CC(=O)NC(=O)Nc1sc(=S)n(C)c1C,.,49.0,/,.,.,56.0
Cc1ccc(-c2cc(C(=O)OCn3nnc4ccccc4c3=O)c3ccccc3n2)cc1,.,.,.,.,.,.
Clc1cccc(Cl)c1CNc1ccc(N2CCCC2)cc1,.,.,.,.,.,59.0
COc1cc(CNc2ccc(N3CCCC3)cc2)ccc1OCc1ccccc1,.,.,.,.,.,47.0
COc1ccc(/C=N/NC(=O)c2ccncc2)c(C(=O)O)c1OC,/,/,.,/,/,/
COc1ccc(CCNc2nc(=S)[nH]c3cc(OC)c(OC)cc23)cc1OC,.,48.0,.,.,.,.
COc1ccc(N2C(=O)c3ccccc3C2=O)cc1,.,.,.,.,.,.
CCN(CC)C(=O)c1cc([N+](=O)[O-])cc2c1-c1ccc([N+](=O)[O-])cc1C2=C(C#N)C#N,/,/,.,/,/,/
COc1cc2[nH]c(=S)nc(Nc3ccc(NC(C)=O)cc3)c2cc1OC,.,50.0,.,.,.,.
CC(C)(C)c1ccc(C(=O)NCC(=O)N/N=C/c2ccccc2OCC(=O)O)cc1,.,.,.,.,.,.
CCOc1ccc(/C=C/C(=O)c2cc(Br)ccc(=O)c2O)cc1,.,.,.,.,.,42.0
Cc1ccc(-c2ccc(/C=C3\SC(N4CCOCC4)=NC3=O)o2)cc1,.,.,.,.,.,41.0
C1=CC2c3ccccc3NC(c3ccncc3)C2C1 (stereo unspecified),.,.,/,.,.,55.0
COc1cc2[nH]c(=S)nc(NCCc3ccc(S(N)(=O)=O)cc3)c2cc1OC,.,55.0,.,.,.,.
O=C(Nc1cccnc1)/C(N=Nc1cccnc1)=C(\O)c1ccccc1,.,.,.,.,.,.
COc1cc(OC)c([N+](=O)[O-])cc1/C=N/NC(=O)c1ccncc1,40.0,.,.,.,.,.
O=C(NCCO)Nc1ccc2nc(-c3ccco3)c(-c3ccco3)nc2c1,.,.,.,.,.,43.0
O=C(NCCO)Nc1ccc2nsnc2c1,.,.,.,.,.,.
SMILES,Bcl-W Bim block,Bcl-XL Bim block,Calb biofilm kill,Bim-Bcl-2,Bim-Bcl-B,Bim-Bfl-1
CN(C)c1ccc(/C=C/c2ccc3ccccc3[n+]2C)cc1,.,.,34.5,.,.,.
CCCCNC(=O)c1ccc2nc(-c3ccco3)c(-c3ccco3)nc2c1,.,.,/,.,.,.
CC(=O)c1ccc(NC(=O)c2ccc3nc(-c4ccco4)c(-c4ccco4)nc3c2)cc1,.,.,/,.,.,51.0
O=C(Nc1ccc(N2CCOCC2)cc1)c1ccc2nc(-c3ccco3)c(-c3ccco3)nc2c1,.,.,/,.,.,.
OCCC1CN(Cc2cccc3c2OCO3)CCN1C1CCCC1 (stereo unspecified),.,.,.,.,.,.
O=C(Nc1ccc2nc(-c3ccco3)c(-c3ccco3)nc2c1)N1CCN(c2ccccn2)CC1,.,.,.,.,.,53.0
Cc1nc2cc(NC(=O)N3CCN(c4ccccn4)CC3)ccc2o1,.,.,/,.,.,.
